In ChEMBL document CHEMBL1138547, “Synthesis, biological evaluation and 2D-QSAR analysis of benzoxazoles as antimicrobial agents” (2009):
Values after ≈ are worked out from the molar mass of the structure shown.

Columns and labels:
Assay type in all cases: functional
[1] = tested on: Bacillus subtilis; assay: Antimicrobial activity against Bacillus subtilis ATCC 6633 after 24 hrs; conditions: for MIC: Bacillus subtilis, ATCC 6633, 24 h
Procedure, shortened: (§1)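 MIC by twofold serial dilution in Mueller-Hinton broth (MHB); MHB also used to dilute the bacterial suspension. Wells held 10^3 cfu/ml bacteria after inoculation. Controls: 80% DMSO, 20% EtOH, methanol, DMSO, PBS, organism alone and medium alone. Triplicate in each run. MIC taken as the lowest concentration completely inhibiting macroscopic growth.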

[2] = tested on: Klebsiella pneumoniae; assay: Antimicrobial activity against Klebsiella pneumoniae RSHM 574 after 24 hrs; conditions: RSHM 574, 24 h; procedure, shortened: as §1
[3] = tested on: Staphylococcus aureus; assay: Antimicrobial activity against Staphylococcus aureus ATCC 25923 after 24 hrs; conditions: ATCC 25923, 24 h
Procedure, shortened: (§2)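 Twofold serial broth dilution in Mueller-Hinton broth. MHB was used both to dilute the bacterial suspension and for the twofold compound dilutions, giving 10^3 cfu/ml bacteria per well after inoculation. Solvent, medium and organism-only wells served as controls. Each organism was run in triplicate.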

[4] = tested on: Candida albicans; assay: Antimicrobial activity against multidrug-resistant Candida albicans isolates after 24 to 48 hrs
Procedure, shortened: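 Yeast broth microdilution following CLSI M27-A, with Sabouraud dextrose medium noted for antifungal assays. Fresh cultures at McFarland 0.5 (10^6 cfu/ml) were diluted to 10^4 cfu/ml and inoculated into twofold compound dilutions. Trays were incubated at 35 °C in a humid chamber and read at 48 h, in triplicate. MIC was the lowest concentration giving complete macroscopic growth inhibition.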

[5] = tested on: Escherichia coli; assay: Antimicrobial activity against multidrug-resistant Escherichia coli after 24 hrs; procedure, shortened: as §2
[6] = tested on: Candida albicans; assay: Antimicrobial activity against Candida albicans ATCC 10231 after 24 to 48 hrs
Procedure, shortened: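 Twofold serial dilution following CLSI M27-A. Yeast suspension made at 10^4 cfu/ml by diluting a fresh culture at McFarland 0.5 (10^6 cfu/ml). Inoculated into the diluted compound, incubated at 35 °C in a humid chamber, read after 48 h. Triplicate in each run. MIC is the lowest concentration completely inhibiting macroscopic growth.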

[7] = tested on: Escherichia coli; assay: Antimicrobial activity against Escherichia coli ATCC 25922 after 24 hrs; conditions: ATCC 25922, 24 h; procedure, shortened: as §1
[8] = tested on: Klebsiella pneumoniae; assay: Antimicrobial activity against multidrug-resistant Klebsiella pneumoniae after 24 hrs; procedure, shortened: as §2
[9] = tested on: Pseudomonas aeruginosa; assay: Antimicrobial activity against Pseudomonas aeruginosa ATCC […] after 24 hrs; procedure, shortened: as §1
[10] = tested on: Staphylococcus aureus; assay: Antimicrobial activity against multidrug-resistant Staphylococcus aureus after 24 hrs; procedure, shortened: as §2
[11] = tested on: Bacillus subtilis; assay: Antimicrobial activity against ceftriazone-resistant Bacillus subtilis after 24 hrs; procedure, shortened: as §2

| Structure (SMILES) | log(1/C) [1] | MIC [1] [µg/mL] | MIC [2] [µg/mL] | MIC [3] [µg/mL] | MIC [4] [µg/mL] | MIC [5] [µg/mL] | MIC [6] [µg/mL] | MIC [7] [µg/mL] | MIC [8] [µg/mL] | MIC [9] [µg/mL] | MIC [10] [µg/mL] | MIC [11] [µg/mL] |
| --- | --- | --- | --- | --- | --- | --- | --- | --- | --- | --- | --- | --- |
| Nc1ccc2nc(-c3ccc(F)cc3)oc2c1 | 3.659 | 50 (≈ 219 µM) | 50 (≈ 219 µM) | 100 (≈ 438 µM) | 50 (≈ 219 µM) | 100 (≈ 438 µM) | 50 (≈ 219 µM) | 50 (≈ 219 µM) | 100 (≈ 438 µM) | 50 (≈ 219 µM) | 100 (≈ 438 µM) | 50 (≈ 219 µM) |
| CCc1ccc(-c2nc3ccc([N+](=O)[O-])cc3o2)cc1 | 3.73 | 50 (≈ 186 µM) | 50 (≈ 186 µM) | 100 (≈ 373 µM) | 100 (≈ 373 µM) | 100 (≈ 373 µM) | 50 (≈ 186 µM) | 50 (≈ 186 µM) | 100 (≈ 373 µM) | 50 (≈ 186 µM) | 100 (≈ 373 µM) | 25 (≈ 93.2 µM) |
| COc1ccccc1-c1nc2ccc(C)cc2o1 | 3.981 | 25 (≈ 104 µM) |  |  |  |  |  |  |  |  |  |  |
| Cc1ccc2nc(-c3ccccc3F)oc2c1 | 3.959 | 25 (≈ 110 µM) |  |  |  |  |  |  |  |  |  |  |
| Cc1ccc2oc(-c3ccccc3F)nc2c1 | 3.959 | 25 (≈ 110 µM) |  |  |  |  |  |  |  |  |  |  |
| O=[N+]([O-])c1ccc2oc(-c3ccc(F)cc3)nc2c1 | 3.713 | 50 (≈ 194 µM) | 50 (≈ 194 µM) | 100 (≈ 387 µM) | 100 (≈ 387 µM) | 100 (≈ 387 µM) | 50 (≈ 194 µM) | 50 (≈ 194 µM) | 100 (≈ 387 µM) | 50 (≈ 194 µM) | 100 (≈ 387 µM) | 25 (≈ 96.8 µM) |
| Nc1ccc2nc(-c3ccc(Br)cc3)oc2c1 | 4.063 | 25 (≈ 86.5 µM) | 50 (≈ 173 µM) | 100 (≈ 346 µM) | 50 (≈ 173 µM) | 50 (≈ 173 µM) | 100 (≈ 346 µM) | 50 (≈ 173 µM) | 100 (≈ 346 µM) | 50 (≈ 173 µM) | 100 (≈ 346 µM) | 25 (≈ 86.5 µM) |
| O=[N+]([O-])c1ccc2oc(Cc3ccc(F)cc3)nc2c1 | 4.338 | 12.5 (≈ 45.9 µM) | 50 (≈ 184 µM) | 100 (≈ 367 µM) | 50 (≈ 184 µM) | 50 (≈ 184 µM) | 100 (≈ 367 µM) | 50 (≈ 184 µM) | 100 (≈ 367 µM) | 25 (≈ 91.8 µM) | 100 (≈ 367 µM) | 50 (≈ 184 µM) |
| O=[N+]([O-])c1ccc2nc(Cc3ccc(Br)cc3)oc2c1 | 4.125 | 25 (≈ 75 µM) | 50 (≈ 150 µM) | 100 (≈ 300 µM) | 100 (≈ 300 µM) | 100 (≈ 300 µM) | 50 (≈ 150 µM) | 50 (≈ 150 µM) | 100 (≈ 300 µM) | 25 (≈ 75 µM) | 100 (≈ 300 µM) | 25 (≈ 75 µM) |
| Cc1ccc2nc(-c3ccc(Br)cc3)oc2c1 | 4.363 | 12.5 (≈ 43.4 µM) |  |  |  |  |  |  |  |  |  |  |
